Assay outcomes as filed in PubChem.
KCNQ1 act: human KCNQ1 channel potentiation or activation; P51787; CHO-K1 KCNQ1, thallium flux FluxOR fluorescence; hits give high values; B-score at 10 µM; 310,000 tested, 0.35% active; AID 2648;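 active means fluorescence ratio B-score, a plate-corrected score, at least three library SD, with initial intensity B-score within 5 SD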
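assay system = KCNQ1-transfected CHO-K1 cells | medium = assay buffer with matched DMSO | probe or stimulus = depolarizing K+/Tl+ stimulus, K2SO4 and Tl2SO4 each 12.5 mM in 5x stock | dosing = single dose | incubation = dye 90 min, compound 20 min, room temperature | detection = kinetic FluxOR fluorescence, 10 s baseline plus 110 s post-stimulus | evaluation = ratio B score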
KCNK3 block: human KCNK3 channel inhibition, primary screen. O14649. CHO-KCNK3 thallium flux, FluxOR fluorescence; hits give low values. B-score at 10 µM. 340,000 tested, 0.84% active. AID 602410;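 active means B-score under library mean minus 4 SD, starting fluorescence ratio at most library mean plus 5 SD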;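 further: more negative B-score means stronger inhibition of thallium flux through KCNK3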
KCNK9 block: inhibitors of human KCNK9 two-pore domain potassium channel; Q9NPC2; HEK293 KCNK9, FluxOR thallium flux fluorescence; hits give low values; B-score at 10 µM; 310,000 tested, 1.2% active;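 active means ratio B-score over 3 SD below the library mean, with starting fluorescence within 5 SD of its mean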;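 further: negative B-score means less thallium flux so channel inhibition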
KCNQ1 inh: blocks the human KCNQ1 potassium channel | 310,000 tested, 1.3% active | B-score at 10 µM | AID 2642 | CHO-K1 KCNQ1, FluxOR thallium flux fluorescence; hits give high values;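 active means compounds whose thallium flux B-score, printed positive for inhibition, exceeds three library SD while starting fluorescence stays within three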;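 further: channel opened by potassium depolarization with thallium stimulus after 20 min compound exposure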
hERG protect: shields human hERG channel from block by proarrhythmic agents; Q12809; CHO-hERG, FluxOR thallium flux, dofetilide IC70 present; activation (rescue from dofetilide block), less the hit threshold, % at 10 µM; 310,000 tested, 0.51% active; AID 1511;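 active means activation above the mean of controls blocked by dofetilide plus 5 SD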;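 further: thallium influx through hERG after potassium depolarization seen as dye fluorescence rise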
Kir21 inh: inhibitors of mouse Kir2.1 inward-rectifier potassium channel; P35561; 310,000 tested, 0.85% active; B-score at 10 µM; HEK293-Kir2.1, FluxOR thallium flux fluorescence; hits give low values;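 active means fluorescence ratio B-score at or below minus 3 SD of library scores, with starting-brightness B-score within 2 SD, cut at about -4.2 in these data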;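 further: channel flux triggered by added potassium and thallium sulfate stimulus; B-score of peak minus minimum fluorescence over baseline after thallium stimulus; more negative B-score means stronger Kir2.1 block with less thallium influx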
KCNK3 inh conf: human KCNK3 channel inhibition, confirmation assay; shares compounds with KCNK3 block; CHO-KCNK3 thallium flux, FluxOR fluorescence; 0% buffer, 100% carvedilol maximal block; ratio percent of control, % at 10 µM; 2,400 tested, 99% active; AID 651638;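 active means ratio percent of control, averaged over triplicates, above buffer control mean plus 5 SD, cut at about 64% in these data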;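 further: ratio is the fluorescence rise from min to max over baseline after thallium stimulus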
KCNK3 noninduced: activity in cells without induced KCNK3 expression | shares compounds with KCNK3 block | non-induced KCNK3 parental cells, FluxOR thallium flux; hits give low values | thallium flux ratio (lower = more inhibition) at 10 µM | 2,400 tested, 40% active;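 active means thallium flux ratio, averaged over three wells, more than 5 SD below the buffer control mean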;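 further: host cells are CHO cells without KCNK3 induction; ratio is peak minus trough fluorescence over baseline then normalized to buffer controls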
An asterisk follows results filed as active; i = inactive; nt = no result given. Sampled rows, rich in hits. Any-hit rate of the full collection: about 3.7%.

SMILES	KCNQ1 act	KCNK3 block	KCNK9 block	KCNQ1 inh	hERG protect	Kir21 inh	KCNK3 inh conf	KCNK3 noninduced
CN(CC(=O)Nc1ccc(F)c(F)c1F)C(=O)c1ccc2c(c1)OCCO2	i	i	i	i	-10	-0.66	nt	nt
CCN(CC)S(=O)(=O)c1cccc(C(=O)NCC2(N3CCOCC3)CCCCC2)c1	nt	i	nt	nt	nt	nt	nt	nt
Cc1cc(NC(=O)c2cc(C(C)C)on2)nn1Cc1ccc(Cl)cc1	i	-9.5*	i	i	-11	-0.41	105*	i
COC(=O)C1=C(C)N(C2CCCCC2)C(=O)/C1=C\c1cccs1	i	-9.8*	i	i	2	-0.5	98*	0.14*
CCN(C(=O)c1ccccc1)c1ccc([N+](=O)[O-])cc1	i	i	i	i	-2	1.1	nt	nt
CCCCN(C(=O)COC(=O)c1ccccc1)c1c(N)n(CCC)c(=O)[nH]c1=O	nt	i	nt	nt	nt	nt	nt	nt
COc1ccccc1C(=O)NC(=O)COC(=O)c1nc2nc(C)cc(C)n2n1	i	i	i	i	-14	-0.52	nt	nt
O=C(c1ccccc1OCc1ccc(Cl)cc1)N1CCN(c2ccccn2)CC1	i	-9*	i	i	-18	-1.8	119*	i
O=C(CSc1nc(Nc2ccccc2)nc(N2CCOCC2)n1)Nc1cccc([N+](=O)[O-])c1	i	-11*	i	i	-10	1.1	110*	0.15*
CCn1c(O)c(/C=N/N=C/c2ccccc2)c2ccc(C3=NNC(=O)CC3)cc21	i	-8.9*	i	i	-22	-0.16	131*	0.12*
Cc1ccccc1Nc1nc(N)nc(-c2oc3ccccc3c2C)n1	i	-10*	-14*	i	-15	0.19	117*	0.16*
COc1ccccc1NC(=O)c1ccc(-c2nn(C)c(=O)c3ccccc23)cc1	i	-9.9*	i	i	-19	0.16	96*	i
COc1ccc(/C(C)=N/NS(=O)(=O)c2cc(C)ccc2C)c(OC)c1	i	-10*	i	i	-8	0.63	97*	i
COC(=O)CNC(c1ccccc1)c1cc(Br)ccc1N (stereo not drawn)	i	i	i	i	-3	-0.55	nt	nt
O=C(COc1ccc2c3c(c(=O)oc2c1)CCC3)N[C@@H](CSCc1ccccc1)C(=O)O	i	i	i	i	-8	1.6	nt	nt
CC1=CC2=NC(=O)/C(=C/c3coc4ccc(Cl)cc4c3=O)C(=N)N2O1	i	-9.2*	i	10*	-13	-11	134*	0.087*
COc1ccc2[nH]c3c(N4CCN(Cc5ccc6c(c5)OCO6)CC4)ncnc3c2c1	i	i	i	i	-24	-1.1	nt	nt
CCOc1cc(C(=S)N2CCOCC2)ccc1OC(=O)c1ccccc1	i	-8.9*	i	i	-8	-2.9	92*	i
CCOC(=O)CSc1cc(C(F)(F)F)nc(-c2ccccn2)n1	i	i	i	i	-7	2.3	nt	nt
COc1cc(CN(C)CC2CCCN(CCc3ccc(F)cc3)C2)c(Cl)cc1O (stereo not drawn)	i	-9.6*	i	i	-9	0.83	80*	i
Cc1ccc(S(=O)(=O)NN=C2C(=O)C3CCC2C3Cl)cc1 (stereo not drawn)	nt	i	nt	nt	nt	nt	nt	nt
COc1cccc(/C=C2\SC(=O)N(CCC(=O)N3CCCCC3CCO)C2=O)c1 (stereo not drawn)	i	-11*	i	i	-12	-0.2	78*	i
COC(=O)c1cc(=O)n(Cc2cccs2)c(=Nc2ccc(F)cc2)s1	i	i	i	i	-7	0.68	nt	nt
COc1ccc(C(=O)NCCc2cc3c(OC)ccc(OC)c3[nH]c2=O)cc1OC	i	i	i	i	-14	0.01	nt	nt
c1ccc(COn2nnc3ccccc32)c(COn2nnc3ccccc32)c1	i	-9.7*	i	i	-10	-5.7*	102*	i
SMILES	KCNQ1 act	KCNK3 block	KCNK9 block	KCNQ1 inh	hERG protect	Kir21 inh	KCNK3 inh conf	KCNK3 noninduced
Cc1ccc(NC(=O)c2ccc3ccccc3n2)nc1	i	i	i	i	-14	0.78	nt	nt
N#Cc1nc(COc2ccc(Br)cc2)oc1N1CCCCCC1	i	-15*	i	i	-7	0.33	82*	i
O=C(Cc1ccc([N+](=O)[O-])cc1)NNC(=O)c1ccc2c(c1)OCO2	i	i	i	i	-8	0.67	nt	nt
COc1cc(OC)c(OC)cc1/C=C1\CC(C)C/C(=C\c2cc(OC)c(OC)cc2OC)C1=O (stereo not drawn)	i	-14*	i	8*	-7	-0.8	154*	0.066*
Cc1nn(CCCC(=O)Nc2cc(Oc3ccccc3)cc([N+](=O)[O-])c2)c(C)c1[N+](=O)[O-]	i	-8.8*	i	i	-6	-1.2	124*	0.14*
COc1ccc(C(=O)CC(Nc2ccc([N+](=O)[O-])cc2)c2ccc(Cl)cc2)cc1 (stereo not drawn)	i	-9.1*	-6.7*	12*	-19	-0.89	132*	0.14*
Cc1cccc(NC(=O)CCS(=O)(=O)c2cccc3nsnc23)c1C	i	i	i	i	-8	-0.22	nt	nt
COC(=O)C1=C(C)N(C)C(C)=C(C(=O)OC)C1c1ccc(F)c(Br)c1	i	-9.1*	i	i	-14	-0.99	110*	i
CN(c1ccccc1)S(=O)(=O)c1ccc(Cl)c(C(=O)Nc2ccc(-c3nc4ccccc4[nH]3)cc2)c1	i	i	i	i	-18	0.06	nt	nt
CCn1c(SCC(=O)Nc2oc(-c3ccccc3)c(-c3ccccc3)c2C#N)nnc1-c1ccncc1	i	-9.3*	i	i	-11	0.73	118*	0.14*
Cc1cc(Cl)ccc1NC(=S)NCc1ccccc1	i	-9.5*	i	i	-1	0.3	87*	i
N#Cc1cnc(NCc2ccc(Cl)cc2Cl)nc1	i	-12*	i	i	-11	-1.2	108*	i
CN(C)NC(=S)NC(=O)C12CC3CC(CC(C3)C1)C2	i	i	i	i	-8	1.9	nt	nt
O=C(NNC(=O)c1cc(Cl)ccc1O)c1ccc(NS(=O)(=O)c2cccs2)cc1	i	i	i	i	-33	0.42	nt	nt
CCCOC(=O)/C(=C\C=C\c1ccco1)NC(=O)c1ccccc1	i	-10*	i	i	-18	0.58	107*	0.15*
CC(C)(C)c1ccc(OCCn2nc(C(=O)O)c3ccccc3c2=O)cc1	i	-9.1*	i	i	-8	-0.03	112*	i
CCCc1cc(=O)oc2c(CNc3ccc(OCC)cc3)c(O)ccc12	i	i	i	i	-22	1.3	nt	nt
O=C(CCC1N=C2c3ccccc3N=C(SCc3ccc(F)cc3)N2C1=O)NCc1ccco1 (stereo not drawn)	i	i	i	i	-18	-1.8	nt	nt
